Experimental data as given in ChEMBL document CHEMBL1135911, “Synthesis, biological evaluation, and binding mode of novel 1-[2-(diarylmethoxy)ethyl]-2-methyl-5-nitroimidazoles targeted at the HIV-1 reverse transcriptase” (J Med Chem, 2002).

Legend:
MT4 [1] = test: (§1) Selectivity Index (CC50:EC50 Ratio); assay type: functional
[2] = test system: Human immunodeficiency virus 1; test: Dose required to achieve 50% protection of MT-4 cells from HIV-1 induced cytopathogenicity; assay type: functional, organism-based; settings: Human immunodeficiency virus 1, MT4
Outline: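 MT-4 cells (1 × 10^4/well) in RPMI 1640 with 10% FCS were infected with 100 CCID50 of HIV-1 IIIB, with or without serial dilutions of compound (DMSO stock diluted in medium). After 4 days at 37 °C, viable cells were counted by MTT. EC50 is the dose giving 50% protection from virus-induced cytopathicity; mean of at least two experiments.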

MT4 [3] = test: Dose required to reduce the viability of mock-infected cells by 50%; assay type: functional; settings: Homo sapiens
Outline: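 Mock-infected MT-4 cells were run in parallel with the antiviral assay: 1 × 10^4 cells/well, serial compound dilutions, 4 days at 37 °C. Viability was read by MTT. CC50 is the dose that reduces viability by 50%; mean of at least two experiments.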

[4] = target: Human immunodeficiency virus type 1 reverse transcriptase (Human immunodeficiency virus 1, UniProt Q72547); test: Dose required to inhibit the HIV-1 Reverse transcriptase activity by 50%
Outline: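 Highly purified recombinant wild-type HIV-1 RT, RNA-dependent polymerase activity. Buffer: 50 mM Tris-HCl pH 7.8, 80 mM KCl, 6 mM MgCl2, 1 mM DTT, 0.1 mg/mL BSA. Template/primer: poly(rC)/oligo(dG)12-18 at 0.5 OD260 unit/mL. Substrate: [3H]dGTP (1 Ci/mmol). Incubated 30 min at 37 °C; acid-insoluble radioactivity read on glass fibre filters.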

[5] = target: Human immunodeficiency virus 1; test: Anti-HIV-1 activity in MT-4 cells
[6] = as §1
Outline: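 Ratio of CC50 (MTT viability of mock-infected MT-4 cells) to EC50 (MTT protection of MT-4 cells from HIV-1 IIIB cytopathicity, 100 CCID50, 4 days at 37 °C).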

Row | EC50 [2] [µM] | EC50 [5] [µM] | Structure (SMILES) | Selectivity index (MT4 [1]) | CC50 (MT4 [3]) [µM] | IC50 [4] [µM] | Selectivity index [6]
1 | 97 |  | Cc1ncc([N+](=O)[O-])n1CCOC(c1ccccc1)c1ccc(Cl)c(Cl)c1 (configuration not stated) | >2 | 200 |  | 
2 | 5 |  | Cc1ncc([N+](=O)[O-])n1CCOC(c1ccccc1)c1ccc([N+](=O)[O-])cc1 (configuration not stated) |  | 111 |  | 22
3 | 0.2 |  | Cc1ncc([N+](=O)[O-])n1CCOC(c1ccccc1)c1ccccc1 | >1000 | > 200 |  | 
4 |  | 12 | Cc1ncc([N+](=O)[O-])n1CCOC(c1ccccc1)c1ccc(Cl)cc1 (configuration not stated) |  |  |  | 
5 |  | 3.98 | Cc1ncc([N+](=O)[O-])n1CCOC(c1ccccc1)c1ccc(C(C)(C)C)cc1 (configuration not stated) |  |  |  | 
6 |  | 1.41 | Cc1ccc(C(OCCn2c([N+](=O)[O-])cnc2C)c2ccccc2)cc1 (configuration not stated) |  |  |  | 
7 | 86 |  | COc1ccc(C(OCCn2c([N+](=O)[O-])cnc2C)c2ccccc2)cc1 (configuration not stated) | >2 | > 200 |  | 
8 | > 200 |  | CC(=O)Nc1ccc(C(OCCn2c([N+](=O)[O-])cnc2C)c2ccccc2)cc1 (configuration not stated) |  | > 200 |  | 
9 |  | 0.891 | Cc1ncc([N+](=O)[O-])n1CCOC(c1ccccc1)c1ccc(F)cc1 (configuration not stated) |  |  |  | 

The remaining lines, values behind:

Row | Structure (SMILES) | EC50 [2] [µM] | EC50 [5] [µM] | Selectivity index (MT4 [1]) | CC50 (MT4 [3]) [µM] | IC50 [4] [µM] | Selectivity index [6]
10 | Cc1ncc([N+](=O)[O-])n1CCOC(c1ccccc1)c1cccc(Cl)c1 (configuration not stated) | 0.2 |  | >1000 | > 200 | 0.5 | 
11 | Cc1ncc([N+](=O)[O-])n1CCOC(c1ccccc1)c1ccc(-c2ccccc2)cc1 (configuration not stated) |  | 17 |  |  |  | 
12 | Cc1ccccc1C(OCCn1c([N+](=O)[O-])cnc1C)c1ccccc1 (configuration not stated) | 0.2 |  | 380 | 76 | 0.2 | 
13 | Cc1cc(C)cc(C(OCCn2c([N+](=O)[O-])cnc2C)c2ccccc2)c1 (configuration not stated) | 0.4 |  | >500 | 200 |  | 
14 | Cc1ncc([N+](=O)[O-])n1CCOC(c1ccccc1)c1cccc(-n2cccc2)c1 (configuration not stated) | 14 |  | >14 | > 200 |  | 
15 | Cc1ncc([N+](=O)[O-])n1CCOC(c1ccccc1)c1cc(F)cc(F)c1 (configuration not stated) | 1 |  | >200 | > 200 |  | 
16 | Cc1ncc([N+](=O)[O-])n1CCOC(c1ccccc1)c1cccc(F)c1 (configuration not stated) | 0.1 |  | >2000 | > 200 | 0.5 | 
17 | Cc1ncc([N+](=O)[O-])n1CCOC(c1ccccc1)c1cccc([N+](=O)[O-])c1 (configuration not stated) | 0.6 |  |  | 92.5 | 0.3 | 154
18 | Cc1ncc([N+](=O)[O-])n1CCOC(c1ccccc1)c1ccccc1Cl (configuration not stated) | 0.6 |  | 85 | 52 | 0.6 | 
19 | Cc1ncc([N+](=O)[O-])n1CCOC(c1ccccc1)c1cc(Cl)cc(Cl)c1 (configuration not stated) | 45 |  | >4 | > 200 |  | 
20 | CC(C)Nc1cccnc1N1CCN(C(=O)c2cc3cc(NS(C)(=O)=O)ccc3[nH]2)CC1 [DELAVIRDINE] | 0.01 |  |  | > 30 |  | 
21 | Cc1ncc([N+](=O)[O-])n1CCOC(c1ccccc1)c1ccccc1F (configuration not stated) | 0.2 |  | 315 | 63 | 0.4 | 
22 | Cc1cccc(C(OCCn2c([N+](=O)[O-])cnc2C)c2ccccc2)c1 (configuration not stated) | 0.1 |  | >2000 | > 200 | 0.3 | 
23 | Cc1ncc([N+](=O)[O-])n1CCOC(c1ccccc1)c1ccc2ccccc2c1 (configuration not stated) | 106 |  | >1.8 | > 200 |  | 
24 | Cc1ncc([N+](=O)[O-])n1CCCOC(c1ccccc1)c1ccccc1 | 35 |  | 3 | 96.5 |  | 
